According to ChEMBL document CHEMBL4840318, “The Total Chemical Synthesis and Biological Evaluation of the Cationic Antimicrobial Peptides, Laterocidine and Brevicidine” (2021):
≈ marks a conversion by molar mass, not a printed value. Positions of bridges follow the written chain, without caps; N, C: chain ends. Non-standard residues stand in square brackets, D forms with d. Residues, ends and D or L forms follow the SMILES beside them. ξ: configuration not given here. *: point of attachment. Octanoyl(7-Me) = CC(C)CCCCCC(=O)*; Hexanoyl(4ξ-Me) = CCC(C)CCC(=O)*; dOrn = NCCC[C@@H](N)C(=O)O; X1 = CC[C@H](C)CCCCC(=O)*; Orn = NCCC[C@H](N)C(=O)O; Dab = NCC[C@H](N)C(=O)O

Columns and labels:
Assay type in all cases: functional
[1] = tested on: Escherichia coli; experiment: Antibacterial activity against Escherichia coli ATCC 25922 assessed as inhibition of bacterial growth incubated for 18 hrs by CLSI protocol based method
In short: (§1)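 CLSI broth microdilution in cation-adjusted Mueller Hinton broth, in polypropylene plates. Bacteria were grown at 37 °C with shaking (200 rpm) for 8 h, then diluted into fresh medium and added to the wells. Compounds were tested as twofold dilutions from 64 to 0.25 μM (final), in triplicate, with growth and sterility controls. Plates were incubated at 37 °C with shaking. MIC is the lowest concentration with no growth, consistent across three biological replicates.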

[2] = tested on: Staphylococcus aureus; experiment: Antibacterial activity against Staphylococcus aureus ATCC 29213 assessed as inhibition of bacterial growth incubated for 18 hrs by CLSI protocol based method; in short: as §1
[3] = tested on: Staphylococcus aureus; experiment: Antibacterial activity against methicillin-resistant Staphylococcus aureus assessed as inhibition of bacterial growth incubated for 24 hrs by multiplate photometer method
[4] = tested on: Escherichia coli; experiment: Antibacterial activity against Escherichia coli ATCC 25922 assessed as inhibition of bacterial growth incubated for 24 hrs by multiplate photometer method

CC[C@H](C)[C@@H]1NC(=O)[C@@H](NC(=O)[C@H](Cc2c[nH]c3ccccc23)NC(=O)[C@@H](CCCN)NC(=O)CNC(=O)[C@H](CCCN)NC(=O)[C@@H](CCCN)NC(=O)[C@@H](Cc2c[nH]c3ccccc23)NC(=O)[C@@H](Cc2ccc(O)cc2)NC(=O)[C@@H](CO)NC(=O)CCCCCC(C)C)[C@@H](C)OC(=O)CNC(=O)CNC(=O)[C@H](CC(N)=O)NC1=O ({Octanoyl(7-Me)}-[dS][dY][dW][dOrn][Orn]G[dOrn]WTINGG; ester 9-C) gave an MIC [1] of 0.25 µg/mL (≈ 0.156 µM), an MIC [2] of over 64 µg/mL and an MIC [3] of over 64 µg/mL. The MIC [4] was 2 µg/mL (≈ 1.25 µM).

With CCC(C)CCC(=O)N[C@H](CC(N)=O)C(=O)N[C@H](Cc1ccc(O)cc1)C(=O)N[C@H](Cc1c[nH]c2ccccc12)C(=O)N[C@H](CCCN)C(=O)N[C@@H](CCCN)C(=O)NCC(=O)N[C@H](CCCN)C(=O)N[C@@H](Cc1c[nH]c2ccccc12)C(=O)N[C@@H]1C(=O)N[C@@H]([C@@H](C)CC)C(=O)NCC(=O)N[C@@H](CO)C(=O)O[C@@H]1C (some centres undefined) ({Hexanoyl(4ξ-Me)}-[dN][dY][dW][dOrn][Orn]G[dOrn]WTIGS; ester 9-C) the MIC [1] was 2 µg/mL (≈ 1.32 µM), the MIC [2] was over 64 µg/mL and the MIC [3] was over 64 µg/mL. The MIC [4] was 2 µg/mL (≈ 1.32 µM).

CC1(C)S[C@@H]2[C@H](NC(=O)[C@H](N)c3ccc(O)cc3)C(=O)N2[C@H]1C(=O)O [AMOXICILLIN] was tested, and the MIC [1] was 6 µg/mL (≈ 16.4 µM) and the MIC [2] was 3 µg/mL (≈ 8.21 µM).

In the case of CC[C@H](C)CCCCC(=O)N[C@@H](CCN)C(=O)N[C@H](C(=O)N[C@@H](CCN)C(=O)N[C@H]1CCNC(=O)[C@H]([C@@H](C)O)NC(=O)[C@H](CCN)NC(=O)[C@H](CCN)NC(=O)[C@H](CC(C)C)NC(=O)[C@@H](Cc2ccccc2)NC(=O)[C@H](CCN)NC1=O)[C@@H](C)O (X1-[Dab]T[Dab][Dab][Dab][dF]L[Dab][Dab]T; lactam 4-C), the MIC [1] is reported as 0.3 µg/mL (≈ 0.249 µM), the MIC [2] is reported as over 64 µg/mL and the MIC [3] is reported as 32 µg/mL (≈ 26.6 µM). The MIC [4] was 1 µg/mL (≈ 0.831 µM).
